Reference: ChEMBL document CHEMBL1135826, “Antimicrobial peptides: synthesis and antibacterial activity of linear and cyclic drosocin and apidaecin 1b analogues” (2002)
Converted amounts (≈) assume the structure as drawn. Where a SMILES comes first, the peptide text is derived from it.

Key:
Salmonella enteritidis [1] = experiment: Minimum inhibitory concentration (lowest peptide concentration) required to prevent visible bacterial growth after 18 hr of incubation at 37 C in Mueller-Hinton broth against Salmonella enteritidis D5; settings: Salmonella enterica
Escherichia coli [2] = experiment: Minimum inhibitory concentration (lowest peptide concentration) required to prevent visible bacterial growth after 18 hr of incubation at 37 C in Mueller-Hinton broth against Escherichia coli D22; assay type: functional
Procedure, shortened: (§1)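 Broth microdilution susceptibility test per NCCLS guidelines, in Mueller–Hinton broth with about 1.5–2.0 × 10^5 CFU/mL inoculum. Plates were incubated 18 h at 37 °C. MIC was taken as the lowest peptide concentration with no visible growth. Strains were ATCC strains or clinical isolates; E. coli O18:K1:H7 Bort is an encapsulated isolate from neonatal spinal fluid, and the S. aureus isolate is MRSA.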

Escherichia coli [3] = experiment: Minimum inhibitory concentration (lowest peptide concentration) required to prevent visible bacterial growth after 18 hr of incubation at 37 C in Mueller-Hinton broth against Escherichia coli D21; assay type: functional
Procedure, shortened: as §1

Pseudomonas aeruginosa = experiment: Minimum inhibitory concentration (lowest peptide concentration) required to prevent visible bacterial growth after 18 hr of incubation at 37 C in Mueller-Hinton broth against Pseudomonas aeruginosa ATCC 27853; assay type: functional; settings: ATCC 27853, 18 h
Procedure, shortened: as §1

Salmonella enteritidis [4] = experiment: Minimum inhibitory concentration (lowest peptide concentration) required to prevent visible bacterial growth after 18 h of incubation at 37 C in Mueller-Hinton broth against […]; assay type: functional, Salmonella enterica subsp. enterica serovar Enteritidis; settings: Salmonella enterica
Procedure, shortened: as §1

Salmonella typhimurium = experiment: Minimum inhibitory concentration (lowest peptide concentration) required to prevent visible bacterial growth after 18 hr of incubation at 37 C in Mueller-Hinton broth against Salmonella Typhimurium ATCC 14028; assay type: functional, Salmonella enterica subsp. enterica serovar Typhimurium; settings: Salmonella enterica
Procedure, shortened: as §1

Escherichia coli [5] = experiment: Minimum inhibitory concentration (lowest peptide concentration) required to prevent visible bacterial growth after 18 hr of incubation at 37 C in Mueller-Hinton broth against Escherichia coli ATCC 25922; assay type: functional; settings: ATCC 25922, 18 h
Procedure, shortened: as §1

[6] = test system: Staphylococcus epidermidis; experiment: Minimum inhibitory concentration (lowest peptide concentration) required to prevent visible bacterial growth after 18 hr of incubation at 37 C in Mueller-Hinton broth against Staphylococcus epidermidis 4; assay type: functional
Procedure, shortened: as §1

Klebsiella pneumoniae [7] = experiment: Minimum inhibitory concentration (lowest peptide concentration) required to prevent visible bacterial growth after 18 hr of incubation at 37 C in Mueller-Hinton broth against Klebsiella pneumoniae 79; assay type: functional
Procedure, shortened: as §1

Escherichia coli [8] = experiment: Minimum inhibitory concentration (lowest peptide concentration) required to prevent visible bacterial growth after 18 hr of incubation at 37 C in Mueller-Hinton broth against Escherichia coli ML-35; assay type: functional
Procedure, shortened: as §1

Klebsiella pneumoniae [9] = experiment: Minimum inhibitory concentration (lowest peptide concentration) required to prevent visible bacterial growth after 18 hr of incubation at 37 C in Mueller-Hinton broth against Klebsiella pneumoniae 22; assay type: functional
Procedure, shortened: as §1

Escherichia coli [10] = experiment: Minimum inhibitory concentration (lowest peptide concentration) required to prevent visible bacterial growth after 18 hr of incubation at 37 C in Mueller-Hinton broth against Escherichia coli O18:K1:H7; assay type: functional
Procedure, shortened: as §1

Acinetobacter baumannii = experiment: Minimum inhibitory concentration (lowest peptide concentration) required to prevent visible bacterial growth after 18 hr of incubation at 37 C in Mueller-Hinton broth against Acinetobacter baumannii 118A; assay type: functional
Procedure, shortened: as §1

Staphylococcus aureus = experiment: Minimum inhibitory concentration (lowest peptide concentration) required to prevent visible bacterial growth after 18 hr of incubation at 37 C in Mueller-Hinton broth against Staphylococcus aureus G; assay type: functional
Procedure, shortened: as §1

| Compound | MIC (Salmonella enteritidis [1]) | MIC (Escherichia coli [2]) | MIC (Escherichia coli [3]) | MIC (Pseudomonas aeruginosa) | MIC (Salmonella enteritidis [4]) | MIC (Salmonella typhimurium) | MIC (Escherichia coli [5]) | MIC [6] | MIC (Klebsiella pneumoniae [7]) | MIC (Escherichia coli [8]) | MIC (Klebsiella pneumoniae [9]) | MIC (Escherichia coli [10]) | MIC (Acinetobacter baumannii) | MIC (Staphylococcus aureus) |
| --- | --- | --- | --- | --- | --- | --- | --- | --- | --- | --- | --- | --- | --- | --- |
| CC[C@H](C)[C@@H]1NC(=O)[C@@H]2CCCN2C(=O)[C@H](CCCN=C(N)N)NC(=O)[C@@H]2CCCN2C(=O)[C@H](Cc2c[nH]cn2)NC(=O)[C@H](CO)NC(=O)[C@H]([C@@H](C)O)NC(=O)[C@@H]2CCCN2C(=O)[C@H](CCCN=C(N)N)NC(=O)[C@@H]2CCCN2C(=O)[C@H](CO)NC(=O)[C@H](Cc2ccc(O)cc2)NC(=O)[C@@H]2CCCN2C(=O)[C@H](CCCN=C(N)N)NC(=O)[C@@H]2CCCN2C(=O)[C@H](CCCCN)NC(=O)CNC(=O)[C@H](C(C)C)NC(=O)[C@H](CCCN=C(N)N)NC1=O (HELM PEPTIDE1{G.K.P.R.P.Y.S.P.R.P.T.S.H.P.R.P.I.R.V}$PEPTIDE1,PEPTIDE1,1:R1-19:R2$$$V2.0) | > 128 µM | 64 µM (≈ 140 µg/mL) | > 64 µM | > 128 µM | > 128 µM | > 128 µM | > 128 µM | > 64 µM | > 128 µM | > 128 µM | > 128 µM | > 128 µM | > 64 µM | > 64 µM |
| CC[C@H](C)[C@@H]1NC(=O)[C@H](Cc2ccc(O)cc2)NC(=O)[C@H](C(C)C)NC(=O)[C@@H]2CCCN2C(=O)[C@H](CCCN=C(N)N)NC(=O)[C@H](CC(N)=O)NC(=O)[C@H](CC(N)=O)NC(=O)CNC(=O)[C@H](CC(C)C)NC(=O)[C@H](CCCN=C(N)N)NC(=O)[C@@H]2CCCN2C(=O)[C@H](Cc2c[nH]cn2)NC(=O)[C@@H]2CCCN2C(=O)[C@@H]2CCCN2C(=O)[C@H](CCCN=C(N)N)NC(=O)[C@@H]2CCCN2C(=O)[C@H](CCC(N)=O)NC(=O)[C@@H]2CCCN2C1=O (HELM PEPTIDE1{G.N.N.R.P.V.Y.I.P.Q.P.R.P.P.H.P.R.L}$PEPTIDE1,PEPTIDE1,1:R1-18:R2$$$V2.0) | > 64 µM | 64 µM (≈ 134 µg/mL) | > 64 µM | > 128 µM | > 64 µM | > 64 µM | > 64 µM | > 64 µM | > 64 µM | 64 µM (≈ 134 µg/mL) | > 64 µM | 32 µM (≈ 66.9 µg/mL) | > 128 µM | > 64 µM |
| CC[C@H](C)[C@H](NC(=O)[C@H](Cc1ccc(O)cc1)NC(=O)[C@@H](NC(=O)[C@@H]1CCCN1C(=O)[C@H](CCCNC(=N)N)NC(=O)[C@H](CC(N)=O)NC(=O)[C@H](CC(N)=O)NC(=O)CN)C(C)C)C(=O)N1CCC[C@H]1C(=O)N[C@@H](CCC(N)=O)C(=O)N1CCC[C@H]1C(=O)N[C@@H](CCCNC(=N)N)C(=O)N1CCC[C@H]1C(=O)N1CCC[C@H]1C(=O)N[C@@H](Cc1cnc[nH]1)C(=O)N1CCC[C@H]1C(=O)N[C@@H](CCCNC(=N)N)C(=O)N[C@@H](CC(C)C)C(=O)O [APIDAECIN] | 4 µM (≈ 8.43 µg/mL) | 4 µM (≈ 8.43 µg/mL) | > 64 µM | > 128 µM | 4 µM (≈ 8.43 µg/mL) | 8 µM (≈ 16.9 µg/mL) | 4 µM (≈ 8.43 µg/mL) | > 64 µM | 32 µM (≈ 67.5 µg/mL) | 4 µM (≈ 8.43 µg/mL) | 32 µM (≈ 67.5 µg/mL) | 4 µM (≈ 8.43 µg/mL) | > 128 µM | > 64 µM |
| H-GKPRPYSPRPASHPRPIRV-OH | 8 µM | > 64 µM | > 128 µM | > 128 µM | 16 µM | 32 µM | 64 µM | > 64 µM | > 128 µM | 16 µM | > 128 µM | 16 µM | > 128 µM | > 64 µM |
| H-GKPRPYSPRPSHPRPIRV-OH | 32 µM | > 64 µM | > 64 µM | > 128 µM | > 64 µM | > 64 µM | 64 µM | > 64 µM | > 128 µM | 32 µM | > 128 µM | 64 µM | > 64 µM | > 64 µM |
| H-GKPRPYSPRPTSHPRPIRV-OH [DROSOCIN] | 16 µM | > 64 µM | > 128 µM | > 128 µM | 8 µM | 32 µM | 4 µM | > 64 µM | 64 µM | 2 µM | 128 µM | 8 µM | > 128 µM | > 64 µM |
| H-GNNRPVYIPQPRPTPHPRL-OH | > 128 µM | > 64 µM | > 64 µM | > 128 µM | > 128 µM | > 128 µM | > 128 µM | > 64 µM | > 128 µM | > 128 µM | > 128 µM | > 128 µM | > 128 µM | > 64 µM |
